ChEMBL document CHEMBL2057204, “Synthesis, biological evaluation, and molecular docking studies of N-((1,3-diphenyl-1H-pyrazol-4-yl)methyl)aniline derivatives as novel anticancer agents” (Bioorg Med Chem, 2012)
pIC50: −log10 of the molar value.

Columns and labels:
MCF7 = assay: Antiproliferative activity against human MCF7 cells after 48 hrs by MTT assay; assay type: functional, cell-based; details: MCF7, 48 h
Procedure, shortened: (§1)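 Cells grown to log phase in RPMI 1640 with 10% FBS, diluted to 2 × 10⁴ cells/mL in complete medium and seeded into 96-well plates. Plates held 24 h at 37 °C, 5% CO₂ before compound exposure. After a 4 h incubation, absorbance read at 570 nm on a microplate reader. Three replicate wells per concentration; each assay run at least three times; IC₅₀ reported.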

[1] = molecular target: Cyclin-dependent kinase 2/cyclin E1 (Homo sapiens, UniProt P24941); assay: Inhibition of CDK2/cyclin E; assay type: protein-complex assay
B16-F10 = assay: Antiproliferative activity against mouse B16F10 cells after 48 hrs by MTT assay; assay type: functional, cell-based; details: B16-F10, 48 h; procedure, shortened: as §1

| pIC50 (MCF7) | pIC50 [1] | pIC50 (B16-F10) | Structure (SMILES) |
| --- | --- | --- | --- |
| 5.73 | 6.01 | 5.67 | Fc1ccc(NCc2cn(-c3ccccc3)nc2-c2ccc(Cl)cc2)cc1 |
| 5.64 | 5.93 | 5.61 | Clc1ccc(NCc2cn(-c3ccccc3)nc2-c2ccc(Cl)cc2)cc1 |
| 5.58 | 5.73 | 5.52 | Clc1ccc(-c2nn(-c3ccccc3)cc2CNc2ccc(Br)cc2)cc1 |
| 5.51 | 5.68 | 5.46 | Cc1ccc(NCc2cn(-c3ccccc3)nc2-c2ccc(Cl)cc2)cc1 |
| 5.40 | 5.63 | 5.38 | Fc1ccc(NCc2cn(-c3ccccc3)nc2-c2ccc(Br)cc2)cc1 |
| 5.38 | 5.59 | 5.37 | Clc1ccc(NCc2cn(-c3ccccc3)nc2-c2ccc(Br)cc2)cc1 |
| 5.30 | 5.56 | 5.28 | Brc1ccc(NCc2cn(-c3ccccc3)nc2-c2ccc(Br)cc2)cc1 |
| 5.27 | 5.52 | 5.22 | Cc1ccc(NCc2cn(-c3ccccc3)nc2-c2ccc(Br)cc2)cc1 |
| 5.23 | 5.44 | 5.25 | Cc1ccc(-c2nn(-c3ccccc3)cc2CNc2ccc(F)cc2)cc1 |
| 5.22 | 5.41 | 5.22 | Cc1ccc(-c2nn(-c3ccccc3)cc2CNc2ccc(Cl)cc2)cc1 |
| 5.16 | 5.38 | 5.17 | Cc1ccc(-c2nn(-c3ccccc3)cc2CNc2ccc(Br)cc2)cc1 |
| 5.14 | 5.34 | 5.13 | Cc1ccc(NCc2cn(-c3ccccc3)nc2-c2ccc(C)cc2)cc1 |
| 5.22 | 5.40 | 5.18 | COc1ccc(-c2nn(-c3ccccc3)cc2CNc2ccc(F)cc2)cc1 |
| 5.20 | 5.37 | 5.14 | COc1ccc(-c2nn(-c3ccccc3)cc2CNc2ccc(Cl)cc2)cc1 |
| 5.15 | 5.30 | 5.09 | COc1ccc(-c2nn(-c3ccccc3)cc2CNc2ccc(Br)cc2)cc1 |
| 5.09 | 5.30 | 5.08 | COc1ccc(-c2nn(-c3ccccc3)cc2CNc2ccc(C)cc2)cc1 |
| 3.89 | – | 3.98 | Cn1cnc2c(NCc3ccccc3)nc(NCCO)nc21 [OLOMOUCINE] |
